Source: ChEMBL document CHEMBL3393008, “Identification of a novel orally bioavailable phosphodiesterase 10A (PDE10A) inhibitor with efficacy in animal models of schizophrenia” (J Med Chem, 2015)

Columns and labels:
Type in all cases: ADME, organism-based
[1] = Oral bioavailability in rat at 10 mg/kg administered as single dose; settings: in vivo
[2] = Volume of distribution in rat; settings: in vivo
[3] = Drug level in rat brain at 10 mg/kg, sc after 1 hr; set-up: dose 10 mg/kg, route subcutaneous; settings: read-out: Drug uptake
How it was run: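 Rats dosed 10 mg/kg sc; total brain level measured 1 h after dosing.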

For `COCCc1ccc(-c2c(C)nc3c(N4CCOCC4)nccn23)cn1`, the bioavailability [1] was 45%, the Vd [2] was 1.9 L/kg and the concentration at 1 h [3] was 1210 ng/g.
